Assay results from ChEMBL document CHEMBL1132439, “Selective A(3) adenosine receptor antagonists: water-soluble 3, 5-diacyl-1,2,4-trialkylpyridinium salts and their oxidative generation from dihydropyridine precursors” (J Med Chem, 1999).

How the values were obtained:
[1] = target: Adenosine receptor A2a (Rattus norvegicus, UniProt P30543); experiment: Displacement of [3H]CGS-21680 from Adenosine A2A receptor of rat striatal membranes.; assay type: cell membranes, Membrane
How it was run: (§1)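 Rat striatal membranes prepared with adenosine deaminase 3 units/mL, also present in a 30 min preincubation at 30 °C and during radioligand incubation. Nonspecific binding defined with 20 μM 2-chloroadenosine. Compounds dissolved in DMSO, diluted in buffer (≤1% DMSO). Filtration over GF/B filters. IC50 from at least five competitor concentrations spanning 3 log units, converted to Ki by Cheng-Prusoff; n = 3–6, or % specific binding displaced at 10⁻⁴ M.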

[2] = target: T1, Adenosine receptor A1 (Rattus norvegicus) (UniProt P25099); experiment: (§2) Displacement of [3H]R-PIA from Adenosine A1 receptor of rat brain membranes; assay type: cell membranes; details: Membrane
T1 sequence (whole entry): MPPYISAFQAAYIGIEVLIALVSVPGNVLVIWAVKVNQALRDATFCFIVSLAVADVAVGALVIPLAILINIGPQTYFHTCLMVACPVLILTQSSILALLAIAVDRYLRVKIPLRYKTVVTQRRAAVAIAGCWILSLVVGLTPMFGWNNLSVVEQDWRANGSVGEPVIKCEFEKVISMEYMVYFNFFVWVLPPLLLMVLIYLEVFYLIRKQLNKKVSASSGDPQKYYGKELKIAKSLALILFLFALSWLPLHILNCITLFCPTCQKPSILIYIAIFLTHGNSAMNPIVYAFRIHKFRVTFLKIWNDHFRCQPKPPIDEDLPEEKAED
How it was run: (§3)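 Rat cerebral cortex membranes prepared with adenosine deaminase 3 units/mL, also present in a 30 min preincubation at 30 °C and during radioligand incubation. Nonspecific binding defined with 10 μM 2-chloroadenosine. Compounds dissolved in DMSO, diluted in buffer (≤1% DMSO). Filtration over GF/B filters.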

[3] = target: Adenosine receptor A2a (Rattus norvegicus) (UniProt P30543); experiment: Displacement of [3H]CGS-21680 from Adenosine A2A receptor of rat striatal membranes at 10^-4M; assay type: cell membranes; details: Membrane; how it was run: as §1
Chain of Adenosine receptor A2a (Rattus norvegicus) (P30543 whole entry): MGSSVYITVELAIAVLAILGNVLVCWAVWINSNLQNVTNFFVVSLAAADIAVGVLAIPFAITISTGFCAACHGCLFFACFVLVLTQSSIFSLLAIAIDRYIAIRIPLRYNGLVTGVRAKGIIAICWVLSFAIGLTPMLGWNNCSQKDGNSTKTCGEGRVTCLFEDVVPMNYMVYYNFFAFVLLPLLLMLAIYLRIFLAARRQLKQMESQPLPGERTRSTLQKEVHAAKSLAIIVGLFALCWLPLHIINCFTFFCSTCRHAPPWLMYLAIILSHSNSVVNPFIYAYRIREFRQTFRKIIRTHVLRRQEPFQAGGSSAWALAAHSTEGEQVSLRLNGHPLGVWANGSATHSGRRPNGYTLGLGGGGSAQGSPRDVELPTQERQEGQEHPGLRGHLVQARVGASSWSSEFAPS

[4] = target: T2, Adenosine receptor A1 (Rattus norvegicus, UniProt P25099); experiment: as §2; assay type: cell membranes, Membrane; how it was run: as §3
T2 sequence (P25099 whole entry): T1 sequence (whole entry)

[5] = target: T1, Adenosine receptor A1 (Rattus norvegicus); experiment: Displacement of [3H]R-PIA from Adenosine A1 receptor from rat brain membranes at 10^-4M; assay type: cell membranes; details: Membrane; how it was run: as §3

Chain of Adenosine receptor A2a (P30543 whole entry): as above

| Compound | Ki [1] [µM] | Displacement [2] [%] | Displacement [3] [%] | Ki [4] [µM] | Displacement [5] [%] |
| --- | --- | --- | --- | --- | --- |
| CCCOC(=O)c1c(CCC)c(C(=O)SCC)c(CCOCc2ccccc2)[n+](C)c1-c1ccccc1 | 11.9 | 21 | – | – | – |
| CCOC(=O)c1c(CC)c(C(=O)SCC)c(CC)[n+](C)c1C1CCCC1 | 7.72 | – | – | – | – |
| CCOC(=O)c1c(CCN2C(=O)c3ccccc3C2=O)c(C(=O)SCC)c(CC)[n+](C)c1-c1ccccc1 | 2.15 | – | – | 1.53 | – |
| CCOC(=O)c1c(CC)c(C(=O)SCC)c(C2CCC2)[n+](C)c1-c1ccccc1 | 33.2 | – | – | 88 | – |
| CCCOC(=O)c1c(CCC)c(C(=O)SCCCF)c(CC)[n+](C)c1-c1ccccc1 | 7.37 | – | – | – | < 10 |
| CCCOC(=O)c1c(CCSC(C)=O)c(C(=O)SCC)c(CC)[n+](C)c1-c1ccccc1 | 53.2 | – | – | – | 45 |

Next, values leading:

| Ki [1] [µM] | Displacement [2] [%] | Displacement [3] [%] | Ki [4] [µM] | Displacement [5] [%] | Compound |
| --- | --- | --- | --- | --- | --- |
| – | – | 25 | – | – | CCOC(=O)c1c(CC)c(C(=O)SCC)c(CC)[n+](CC)c1-c1ccccc1 |
| 11.6 | – | – | 31.9 | – | CCOC(=O)c1c(CC)c(C(=O)SCC)c(CC)[n+](C)c1-c1ccccc1 |
| 6.02 | – | – | 14.5 | – | CCCCc1c(C(=O)SCC)c(CC)c(C(=O)OCC)c(-c2ccccc2)[n+]1C |
| – | – | 25 | – | < 10 | CCCOC(=O)c1c(CCC)c(C(=O)SCC)c(CC)[n+](C)c1-c1ccccc1 |
| 56.6 | – | – | – | 30 | CCSC(=O)c1c(CC)c(C(=O)OCCF)c(-c2ccccc2)[n+](C)c1CC |
| – | – | 28 | 76.9 | – | CCC[n+]1c(CC)c(C(=O)SCC)c(CC)c(C(=O)OCC)c1-c1ccccc1 |
| 18.7 | – | – | – | < 10 | CCCOC(=O)c1c(CC)c(C(=O)SCC)c(CC)[n+](C)c1-c1ccccc1 |
| 20.8 | – | – | – | 22 | CCOC(=O)c1c(CC)c(C(=O)SCC)c(C)[n+](C)c1-c1ccccc1 |
